pIC50: −log10 of the molar value. The source made the active and inactive calls. Bounds are passed on as bounds.

Series [1] has as its target T1, Glycogen synthase kinase-3 beta (Homo sapiens, UniProt P49841). In words: Inhibition of GSK3beta (unknown origin) at 10 uM using GS-2 peptide substrate incubated for 30 mins by kinase-Glo luminescent assay. An outline of the steps:
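Human recombinant GSK-3β, 20 ng, in 50 mM HEPES pH 7.5 with 1 mM EDTA, 1 mM EGTA and Mg acetate. Substrate prephosphorylated GS-2 peptide 25 µM with 1 µM ATP; DMSO ≤1%. Incubated 30 min at 30 °C, then Kinase-Glo luminescence read after 10 min. Activity scaled between no-inhibitor and full-inhibition reference controls.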
Target sequence in this assay (P49841 whole entry, looked up): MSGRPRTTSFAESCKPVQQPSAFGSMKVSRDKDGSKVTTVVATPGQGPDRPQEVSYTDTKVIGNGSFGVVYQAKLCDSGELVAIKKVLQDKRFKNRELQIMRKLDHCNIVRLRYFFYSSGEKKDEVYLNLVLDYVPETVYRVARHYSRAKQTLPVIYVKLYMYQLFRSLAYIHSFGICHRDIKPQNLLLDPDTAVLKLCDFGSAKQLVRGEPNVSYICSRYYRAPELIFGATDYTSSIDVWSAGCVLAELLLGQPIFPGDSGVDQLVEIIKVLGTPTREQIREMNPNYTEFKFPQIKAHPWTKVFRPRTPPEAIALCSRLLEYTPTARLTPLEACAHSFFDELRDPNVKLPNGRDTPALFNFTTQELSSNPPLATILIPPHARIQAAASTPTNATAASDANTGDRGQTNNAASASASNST

Series [2] deals with T1, Glycogen synthase kinase-3 beta. The experiment in a line: Inhibition of GSK3beta (unknown origin) using GS-2 peptide substrate incubated for 30 mins by kinase-Glo luminescent assay. An outline of the steps: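 Human recombinant GSK-3β, 20 ng, in 50 mM HEPES pH 7.5 with 1 mM EDTA, 1 mM EGTA and Mg acetate. Incubated 30 min at 30 °C, then Kinase-Glo luminescence read after 10 min. Activity scaled between no-inhibitor and full-inhibition reference controls.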
Target sequence in this assay (P49841 whole entry): as the sequence (P49841 whole entry, looked up) above

For series [3] the target is unchanged. The experiment in a line: Inhibition of GSK3beta (unknown origin) pre-incubated for 30 mins followed by ULight-GS (Ser641/pSer657) peptide substrate addition and measured after 1 hr by TR-FRET assay.
Target sequence in this assay (P49841 whole entry): as the sequence (P49841 whole entry, looked up) above
Series [4] has the same target. In words: Reversible inhibition of GSK3beta (unknown origin) pre-incubated for 30 mins followed by 100 fold dilution into buffer containing ULight-GS (Ser641/pSer657) peptide substrate and cofactors by TR-FRET assay based jump-dilution assay.
Target sequence in this assay (P49841 whole entry, looked up): as above
For series [5] the target is unchanged. The experiment in a line: Competitive inhibition of GSK3beta (unknown origin) at 10 uM using fixed level of GS-2 peptide substrate and varying ATP levels incubated for 30 mins by kinase-Glo luminescent assay. An outline of the steps: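 Human recombinant GSK-3β, 20 ng per reaction, in HEPES pH 7.5 buffer with EDTA, EGTA and Mg acetate. GS-2 prephosphorylated peptide held at 25 µM; ATP varied from 1 to 50 µM along with inhibitor level. 30 min at 30 °C, then Kinase-Glo luminescence read after 10 min. Lineweaver–Burk double-reciprocal analysis; means of two experiments, each run in triplicate.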
Target sequence in this assay (P49841 whole entry, looked up): as above

Series [6] can be described thus: Permeability in pH 7.4 PBS incubated for 2.5 hrs by PAMPA-BBB assay. The series is classed as ADME. As to conditions: read-out: permeability. An outline of the steps: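 PAMPA-BBB: donor filter coated with porcine brain lipid in dodecane (20 mg/mL). Compounds in PBS pH 7.4/EtOH 70:30, acceptor filled with the same. Sandwich incubated 2.5 h at 25 °C, then donor and acceptor concentrations measured by UV at 3–5 wavelengths, 3 wells, two runs. Ten reference drugs included for validation.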

In series [7] the test system is Cerebellar granule neurone. The experiment in a line: Neurotoxicity in rat primary cerebellar granule neurons assessed as reduction in cell viability at 50 uM incubated for 24 hrs by MTT assay. The format is toxicity. An outline of the steps: (§1)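 Cerebellar granule neurons from 7-day-old rat pups, plated on poly-L-lysine at 3 × 10^5 cells/well in BME with FBS and 25 mM KCl. Cytosine arabinoside 10 µM added at 16 h. At 7 days in vitro, switched to serum-free BME with 25 mM KCl and treated 24 h at 0, 5, 25 or 50 µM. MTT 0.1 mg/mL for 20 min at 37 °C, A570. Mean ± SE of ≥3 experiments in triplicate, as % of control.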

In series [8] the test system is Cerebellar granule neurone. In words: Neurotoxicity in rat primary cerebellar granule neurons assessed as reduction in cell viability at 5 to 25 uM incubated for 24 hrs by MTT assay. The format is toxicity. An outline of the steps:
as §1

Series [9] in a line: Hepatotoxicity in human HepG2 cells assessed as reduction in cell viability at 5 to 50 uM incubated for 24 hrs by MTT assay. As to conditions: hepg2, 24 h. The format is toxicity, cell-based. An outline of the steps: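 HepG2 cells grown in DMEM with 10% FBS at 37 °C, 5% CO2, seeded at 0.5 × 10^5 cells/well and left 24 h. Exposed in serum-free DMEM for 24 h (concentrations listed as 0, 10, 25, 50 µM; elsewhere 0, 5, 25, 50 µM). MTT 0.1 mg/mL for 10 min at 37 °C in the dark. Formazan dissolved in Tris/Triton X-100, A570. Mean ± SE of ≥3 experiments in triplicate; reported as % of control.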

Series [10] is described as follows: Inhibition of AcPHF6 peptide aggregation in pH 7.4 phosphate buffer at 10 uM by atomic force microscopy. An outline of the steps: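 AcPHF6 500 µM in water diluted to 50 µM in 50 mM phosphate pH 7.4, ±10 µM compound, no ThT. Incubated 80 min at 25 °C with 10 s shaking at 400 rpm each minute. Ultrafiltered (30 kDa cut-off), buffer exchanged to water, and the retained high-MW fraction adsorbed on mica. Imaged by PeakForce tapping-mode AFM.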

The nature of series [11]: Inhibition of tau K18 fragment peptide aggregation assessed as induction of delay in […] self aggregation at 1 to 10 uM measured every 15 mins by ThT fluorescence assay based RT-QuIC analysis. An outline of the steps: (§2)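 Tau K18 21 µM with heparin 0.015 mg/mL, 0.1 mM DTT and 10 µM ThT in PBS, with compound at 1, 5 or 10 µM or 1% DMSO; triplicate. Cycled 1 min shaking at 300 rpm and 14 min rest at 37 °C. ThT read every 15 min (ex 450, em 480 nm). Inhibition from mean plateau fluorescence.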

Series [12] in a line: Inhibition of tau K18 fragment peptide aggregation assessed as reduction in […] self aggregation at 1 to 10 uM measured every 15 mins by ThT fluorescence assay based RT-QuIC analysis. An outline of the steps:
as §2

Series [13] deals with Microtubule-associated protein tau (Homo sapiens) (UniProt P10636). The experiment in a line: Inhibition of heparin-induced full-length 2N4R tau self aggregation (unknown origin) assessed as induction of delay in aggregation at 10 uM by ThT fluorescence assay based RT-QuIC analysis. An outline of the steps:
(§3)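 Full-length 2N4R tau 20 µM with heparin 0.02 mg/mL, 0.5 mM DTT and 10 µM ThT in PBS, ±10 µM compound; 1% DMSO control. Cycled 1 min shaking at 600 rpm and 1 min rest at 42 °C. ThT read every 2 min (ex 450, em 480 nm).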

For series [14] the target is unchanged. The experiment in a line: Inhibition of heparin-induced full-length 2N4R tau self aggregation (unknown origin) assessed as reduction in formed aggregates level at 10 uM by ThT fluorescence assay based RT-QuIC analysis. An outline of the steps: as §3
Series [15] addresses T1, Glycogen synthase kinase-3 beta. The experiment in a line: Inhibition of okadaic acid-induced GSK-3beta-mediated tau hyperphosphorylation in human SH-SY5Y cells assessed as increase in cell viability pre-incubated for 1 hr before okadaic acid stimulation for 24 hrs by MTT assay. The series is classed as cell-based. An outline of the steps:
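SH-SY5Y cells grown in DMEM with 10% FBS, seeded at 60000 per well and used 48 h later. Compound given 1 h before 30nM okadaic acid, then 24 h incubation. Viability by MTT, 0.5mg/mL for at least 4 h, formazan dissolved in DMSO, absorbance at 595 nm. Expressed relative to control (=100); n=6 from three independent experiments.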
Target sequence in this assay (P49841 whole entry, looked up): as above

Series [16] has the same target. The experiment in a line: Inhibition of GSK3beta (unknown origin) at 10 uM. An outline of the steps:
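Human recombinant GSK-3β (20 ng) with 25 µM GS-2 prephosphorylated peptide and 1 µM ATP in 50 mM HEPES pH 7.5, 1 mM EDTA, 1 mM EGTA, Mg acetate. DMSO at most 1%. 30 min at 30 °C; reaction stopped with Kinase-Glo, luminescence read after 10 min. Activity scaled between no inhibitor and full inhibition by a reference inhibitor.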
Target sequence in this assay (P49841 whole entry, looked up): as above

Series [17] deals with Casein kinase I isoform delta (Homo sapiens) (UniProt P48730). The experiment in a line: Inhibition of human recombinant CK1delta at 10 uM incubated for 60 mins by Kinase-Glo assay. An outline of the steps:
(§4)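 Human recombinant CK1δ or CK1ε, 16 ng, in 50 mM HEPES pH 7.5 with 10 mM MgCl2, 1 mM EGTA and Brij-35. Substrate 0.1% casein with 4 µM ATP; compound diluted to 10 µM before addition, DMSO ≤1%. Incubated 60 min at 30 °C, then Kinase-Glo luminescence read. Inhibition relative to no-inhibitor activity; mean of two experiments.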

Series [18] addresses Casein kinase I isoform epsilon (Homo sapiens) (UniProt P49674). In words: Inhibition of human recombinant CK1epsilon at 10 uM incubated for 60 mins by Kinase-Glo assay. An outline of the steps: as §4
Series [19] concerns the target CDC7/DBF4 (Cell division cycle 7-related protein kinase/Activator of S phase kinase) (Homo sapiens) (UniProt Q9UBU7+O00311). In words: Inhibition of CDC7/Dbf4 (unknown origin) at 10 uM incubated for 60 mins by Kinase-Glo assay. The format is protein-complex assay. To be noted: in the assay text read “ADP-Glo assay” for “Kinase-Glo assay”. An outline of the steps: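 CDC7/DBF4 enzyme, 25 ng/well, with 10 µM ATP (final) and PDKtide substrate. Incubated 60 min at room temperature. ADP-Glo reagent added for 40 min, then detection reagent for 30 min, and luminescence read. Inhibition calculated relative to the no-inhibitor maximum.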

Series [20] is described as follows: Inhibition of AcPHF6 peptide aggregation in pH 7.4 phosphate buffer at 20 uM by CD Spectroscopy.

Chain of Microtubule-associated protein tau (Homo sapiens) (P10636 whole entry): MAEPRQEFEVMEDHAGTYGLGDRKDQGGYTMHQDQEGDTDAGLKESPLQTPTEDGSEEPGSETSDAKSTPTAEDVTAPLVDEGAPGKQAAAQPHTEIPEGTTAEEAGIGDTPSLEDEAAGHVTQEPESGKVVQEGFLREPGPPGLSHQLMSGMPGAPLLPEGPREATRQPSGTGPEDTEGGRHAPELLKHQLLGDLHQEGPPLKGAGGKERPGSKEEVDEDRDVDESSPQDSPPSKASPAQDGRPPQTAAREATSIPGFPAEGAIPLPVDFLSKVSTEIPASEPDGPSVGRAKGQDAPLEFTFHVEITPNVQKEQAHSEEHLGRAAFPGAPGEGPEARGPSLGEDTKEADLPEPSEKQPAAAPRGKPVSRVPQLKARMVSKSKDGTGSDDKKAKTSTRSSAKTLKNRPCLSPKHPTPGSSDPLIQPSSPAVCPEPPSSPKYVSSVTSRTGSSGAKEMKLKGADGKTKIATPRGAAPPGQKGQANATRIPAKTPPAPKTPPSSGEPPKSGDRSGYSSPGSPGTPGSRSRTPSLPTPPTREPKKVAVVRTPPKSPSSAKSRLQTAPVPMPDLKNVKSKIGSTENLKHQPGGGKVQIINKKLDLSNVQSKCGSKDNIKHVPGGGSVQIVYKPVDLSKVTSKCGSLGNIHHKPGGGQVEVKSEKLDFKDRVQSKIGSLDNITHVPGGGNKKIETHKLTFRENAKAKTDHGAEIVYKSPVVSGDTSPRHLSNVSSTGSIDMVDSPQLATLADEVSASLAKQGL
Chain of Casein kinase I isoform epsilon (Homo sapiens) (P49674 whole entry, looked up, canonical isoform): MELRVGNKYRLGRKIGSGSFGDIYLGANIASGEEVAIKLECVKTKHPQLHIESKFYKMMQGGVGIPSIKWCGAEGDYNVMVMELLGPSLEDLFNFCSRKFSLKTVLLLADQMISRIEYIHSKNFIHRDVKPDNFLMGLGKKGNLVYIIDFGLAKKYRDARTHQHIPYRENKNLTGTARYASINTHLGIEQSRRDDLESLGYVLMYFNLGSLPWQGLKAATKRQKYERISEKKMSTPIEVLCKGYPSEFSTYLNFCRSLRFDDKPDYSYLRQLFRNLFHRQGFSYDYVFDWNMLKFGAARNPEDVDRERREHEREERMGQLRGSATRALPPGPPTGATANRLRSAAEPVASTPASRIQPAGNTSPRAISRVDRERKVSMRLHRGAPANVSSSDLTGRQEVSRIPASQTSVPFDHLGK
Chain of CDC7/DBF4 (Cell division cycle 7-related protein kinase/Activator of S phase kinase) (Homo sapiens) (O00311 whole entry, looked up): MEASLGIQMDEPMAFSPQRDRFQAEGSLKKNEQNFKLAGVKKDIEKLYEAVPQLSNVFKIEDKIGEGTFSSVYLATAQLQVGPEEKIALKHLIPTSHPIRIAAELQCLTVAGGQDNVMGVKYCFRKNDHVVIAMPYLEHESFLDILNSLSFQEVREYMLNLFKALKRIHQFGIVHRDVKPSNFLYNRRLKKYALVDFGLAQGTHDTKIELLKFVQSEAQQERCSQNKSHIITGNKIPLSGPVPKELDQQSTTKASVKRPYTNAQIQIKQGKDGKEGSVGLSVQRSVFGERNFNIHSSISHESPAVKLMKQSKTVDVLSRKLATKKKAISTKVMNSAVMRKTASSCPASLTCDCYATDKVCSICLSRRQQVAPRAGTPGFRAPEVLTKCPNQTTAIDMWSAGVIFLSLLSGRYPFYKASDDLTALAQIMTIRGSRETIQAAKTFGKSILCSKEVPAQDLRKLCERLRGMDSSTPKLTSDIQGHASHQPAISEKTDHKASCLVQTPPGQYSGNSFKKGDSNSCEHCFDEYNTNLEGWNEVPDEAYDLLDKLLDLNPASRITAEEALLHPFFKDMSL
Chain of CDC7/DBF4 (Cell division cycle 7-related protein kinase/Activator of S phase kinase) (Homo sapiens) (Q9UBU7 whole entry, looked up): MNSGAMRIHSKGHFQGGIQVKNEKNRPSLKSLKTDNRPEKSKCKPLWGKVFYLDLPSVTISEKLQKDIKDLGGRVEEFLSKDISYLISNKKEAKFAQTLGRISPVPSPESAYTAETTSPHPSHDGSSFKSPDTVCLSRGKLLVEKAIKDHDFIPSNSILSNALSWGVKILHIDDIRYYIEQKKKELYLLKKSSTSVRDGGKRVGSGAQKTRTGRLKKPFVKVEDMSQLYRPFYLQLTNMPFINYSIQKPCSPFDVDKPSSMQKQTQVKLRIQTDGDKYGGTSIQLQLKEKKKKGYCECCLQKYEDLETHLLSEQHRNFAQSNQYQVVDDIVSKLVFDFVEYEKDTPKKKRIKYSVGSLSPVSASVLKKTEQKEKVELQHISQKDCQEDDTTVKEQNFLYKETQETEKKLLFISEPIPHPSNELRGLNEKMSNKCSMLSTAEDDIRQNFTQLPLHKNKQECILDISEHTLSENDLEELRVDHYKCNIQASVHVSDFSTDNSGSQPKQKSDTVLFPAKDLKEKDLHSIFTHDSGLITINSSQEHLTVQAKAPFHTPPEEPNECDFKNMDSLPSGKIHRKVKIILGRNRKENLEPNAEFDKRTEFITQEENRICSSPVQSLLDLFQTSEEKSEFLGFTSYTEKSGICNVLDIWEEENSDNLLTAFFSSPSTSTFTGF
Chain of Casein kinase I isoform delta (Homo sapiens) (P48730 whole entry, looked up, canonical isoform): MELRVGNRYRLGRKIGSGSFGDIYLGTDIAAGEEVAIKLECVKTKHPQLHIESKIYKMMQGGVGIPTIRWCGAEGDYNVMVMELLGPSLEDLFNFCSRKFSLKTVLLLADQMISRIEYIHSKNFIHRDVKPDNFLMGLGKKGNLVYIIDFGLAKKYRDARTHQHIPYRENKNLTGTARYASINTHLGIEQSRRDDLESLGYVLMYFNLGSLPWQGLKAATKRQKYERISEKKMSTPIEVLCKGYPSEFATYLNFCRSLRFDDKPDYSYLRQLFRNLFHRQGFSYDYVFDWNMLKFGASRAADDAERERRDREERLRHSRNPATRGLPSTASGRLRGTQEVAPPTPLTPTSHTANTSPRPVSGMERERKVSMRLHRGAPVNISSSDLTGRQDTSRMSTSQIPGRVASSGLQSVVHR

In the case of `COc1ccc2c(c1)c(/C=C1\SC(=O)NC1=O)cn2C`, the inhibition in series [1] was above 50%; in series [12], 35%; in [14], 30%; in series [16], 100%. For the same compound, the pIC50 in series [2] was 6.05; in series [3] it was 5.26. The inhibition entry in series [4], in [5], in [10], in series [11], in series [15] and in [20] was “Active” in each case. For the same compound, the Papp at 2.5 h in series [6] is above 30.7 nm/s. Moreover, the Activity result is recorded as “Toxic” in [7], “Non-Toxic” in series [8] and “Non-Toxic” in series [9]. In addition, the inhibition result in series [13], in series [17], in [18] and in [19] was “inactive” in each case.

The values are drawn from ChEMBL document CHEMBL4145680, “Tau-Centric Multitarget Approach for Alzheimer's Disease: Development of First-in-Class Dual Glycogen Synthase Kinase 3β and Tau-Aggregation Inhibitors” (J Med Chem, 2018).
